We go through 40 compounds from ChEMBL document CHEMBL4130623, “Discovery of Highly Potent Pinanamine-Based Inhibitors against Amantadine- and Oseltamivir-Resistant Influenza A Viruses” (J Med Chem, 2018).

Holding throughout (assay type): functional, organism-based
Assay [1] relates to Influenza A virus. Description: Antiviral activity against Influenza A virus (A/Guangzhou/GIRD/07/2009 (H1N1)) infected in MDCK cells assessed as reduction in virus-induced cytopathic effect after 48 hrs by microscopic analysis. In short, it runs like this:
(§1)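 MDCK monolayers (5×10^4 cells/well, grown 24 h) were rinsed twice, infected with 100 TCID50 virus for 2 h at 37 °C in 5% CO2, and the inoculum was removed. Two-fold serial compound dilutions in DMEM with 1.5 µg/mL trypsin were added and incubated 48 h at 34 °C. CPE percentage was scored by microscope and EC50 fitted by non-linear regression.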

Assay [2] relates to Influenza A virus. The experiment in a line: Antiviral activity against Influenza A virus (A/WSN/33) by CCK-8 reagent based assay. Conditions: A/WSN/1933(H1N1).
Assay [3] deals with Influenza A virus. Description: Antiviral activity against Influenza A virus (A/HK/68) by CCK-8 reagent based assay.
The test system of assay [4] is Influenza A virus. The experiment in a line: Antiviral activity against Influenza A virus (A/Guangzhou/GIRD/07/2009 (H1N1)) infected in MDCK cells assessed as reduction in virus-induced cytopathic effect at less than cytotoxic MCC level after 48 hrs by microscopic analysis.
Assay [5] concerns Influenza A virus. The experiment in a line: Antiviral activity against Influenza A virus (A/WSN/33 (H1N1)) infected in MDCK cells assessed as reduction in virus-induced cytopathic effect after 48 hrs by microscopic analysis. As to conditions: A/WSN/1933(H1N1). In short, it runs like this:
as §1

Assay [6] relates to Influenza A virus. Description: Antiviral activity against Influenza A virus (A/PR/8/34 (H1N1)) infected in MDCK cells assessed as reduction in virus-induced cytopathic effect after 48 hrs by microscopic analysis. Conditions: A/Puerto Rico/8/1934(H1N1). In short, it runs like this: as §1
The test system of assay [7] is Influenza A virus. The experiment in a line: Antiviral activity against Influenza A virus (A/HK/68(H3N2)) infected in MDCK cells assessed as reduction in virus-induced cytopathic effect after 48 hrs by microscopic analysis. In short, it runs like this:
as §1

The subject of another assay is H3N2 subtype. Description: Antiviral activity against Influenza A virus (A/Aichi/2/68 (H3N2)) infected in MDCK cells assessed as reduction in virus-induced cytopathic effect after 48 hrs by microscopic analysis. Conditions: A/Aichi/2/1968(H3N2). In short, it runs like this: as §1
In assay [8] the test system is Influenza A virus. Description: Antiviral activity against Influenza A virus (A/duck/Guangdong/1/1996 (H7N3)) infected in MDCK cells assessed as reduction in virus-induced cytopathic effect after 48 hrs by microscopic analysis. In short, it runs like this: as §1
The subject of assay [9] is Influenza A virus. Description: Antiviral activity against Influenza A virus (A/duck/HK/Y280/97 (H9N2)) infected in MDCK cells assessed as reduction in virus-induced cytopathic effect after 48 hrs by microscopic analysis. In short, it runs like this: as §1

The source made the active and inactive calls. The calls are words filed in the database; no cut-off is given here.

`Cc1csc(CN[C@@H]2CC3CC([C@H]2C)C3(C)C)c1` (single isomer, unassigned): the EC50 in the assay with Influenza A virus [1] was 200 nM. Also, the outcome in the assay with Influenza A virus [2] and in the assay with Influenza A virus [3] was Active.

Regarding `CCCc1ccsc1CN[C@@H]1CC2CC([C@H]1C)C2(C)C` (single isomer, unassigned), the result in the assay on Influenza A virus [2] and with Influenza A virus [3] was Active. For the same compound, in the assay with Influenza A virus [4], the inhibition entry was “inactive”.

As for `C[C@@H]1C2CC(C[C@H]1NCc1ccc(-c3ccc(Br)s3)s1)C2(C)C` (single isomer, unassigned), the inhibition entry with Influenza A virus [4] is “inactive”.

Take `NC12CC3CC(CC(C3)C1)C2` [AMANTADINE]: the EC50 in the assay on Influenza A virus [1] was more than 100000 nM; with Influenza A virus [5], more than 100000 nM; in the assay with Influenza A virus [6], more than 100000 nM; in the assay on Influenza A virus [7], 1000 nM.

On to `CCCCc1csc(CN[C@@H]2CC3CC([C@H]2C)C3(C)C)c1` (single isomer, unassigned), for which, in the assay on Influenza A virus [1], the concentration giving a half-maximal response (EC50) was 460 nM.

In the case of `C[C@@H]1C2CC(C[C@H]1NCc1cc(C3CC3)cs1)C2(C)C` (single isomer, unassigned), in the assay on Influenza A virus [1], the EC50 is 6680 nM. The outcome in the assay with Influenza A virus [2] and in the assay on Influenza A virus [3] was Active.

For the compound `CCc1ccsc1CN[C@@H]1CC2CC([C@H]1C)C2(C)C` (single isomer, unassigned), the outcome in the assay with Influenza A virus [2] and in the assay with Influenza A virus [3] was Active. The inhibition entry in the assay with Influenza A virus [4] is “inactive”.

Consider `C[C@@H]1C2CC(C[C@H]1NCc1cc(Br)cs1)C2(C)C` (single isomer, unassigned), for which the EC50 in the assay on Influenza A virus [1] came out at 5160 nM. The outcome in the assay with Influenza A virus [2] and in the assay on Influenza A virus [3] was Active.

With `C[C@@H]1C2CC(C[C@H]1NCc1ccc(Br)s1)C2(C)C` (single isomer, unassigned), the inhibition result in the assay on Influenza A virus [4] is “inactive”.

As to `CCc1csc(CN[C@@H]2CC3CC([C@H]2C)C3(C)C)c1` (single isomer, unassigned), the inhibition entry in the assay on Influenza A virus [4] was “inactive”.

With `CCOC(=O)C1=C[C@@H](OC(CC)CC)[C@H](NC(C)=O)[C@@H](N)C1` [OSELTAMIVIR], the EC50 in the assay with Influenza A virus [5] was 400 nM; in the assay with Influenza A virus [6], 130 nM; in the assay on Influenza A virus [7], 2300 nM; in the assay on H3N2 subtype it was 990 nM; with Influenza A virus [8], 2670 nM; with Influenza A virus [9], more than 10000 nM.

For the compound `C=Cc1csc(CN[C@@H]2CC3CC([C@H]2C)C3(C)C)c1` (single isomer, unassigned), the outcome with Influenza A virus [2] and in the assay on Influenza A virus [3] was Active. Further, the inhibition result in the assay on Influenza A virus [4] was “inactive”.

Consider `CCCc1csc(CN[C@@H]2CC3CC([C@H]2C)C3(C)C)c1` (single isomer, unassigned), for which the result with Influenza A virus [2] and in the assay on Influenza A virus [3] was Active. Further, the inhibition result with Influenza A virus [4] was “inactive”.

With `C[C@@H]1C2CC(C[C@H]1NCc1cc(C3CCCC3)cs1)C2(C)C` (single isomer, unassigned), in the assay with Influenza A virus [4], the inhibition entry is “inactive”.

For the compound `C[C@@H]1C2CC(C[C@H]1NCc1sccc1Br)C2(C)C` (single isomer, unassigned), the result with Influenza A virus [2] and in the assay with Influenza A virus [3] was Active. Moreover, the inhibition entry in the assay with Influenza A virus [4] is “inactive”.

In the case of `C[C@@H]1C2CC(C[C@H]1NCc1cc(-c3ccsc3)cs1)C2(C)C` (single isomer, unassigned), in the assay on Influenza A virus [4], the inhibition result was “inactive”.

Consider `C[C@@H]1C2CC(C[C@H]1NCc1sccc1C1CCCC1)C2(C)C` (single isomer, unassigned), for which the EC50 in the assay with Influenza A virus [1] turned out to be 690 nM.

With `CCCCc1ccsc1CN[C@@H]1CC2CC([C@H]1C)C2(C)C` (single isomer, unassigned), the EC50 in the assay on Influenza A virus [1] was 10300 nM. Further, the result in the assay on Influenza A virus [2] and in the assay on Influenza A virus [3] was Active.

As for `Cc1ccsc1CN[C@@H]1C[C@H]2C[C@@H]([C@H]1C)C2(C)C`, the result with Influenza A virus [2] and with Influenza A virus [3] was Active. Moreover, the inhibition result in the assay on Influenza A virus [4] is “inactive”.

Consider `C[C@@H]1C2CC(C[C@H]1NCc1cnccn1)C2(C)C` (single isomer, unassigned), for which the inhibition result in the assay with Influenza A virus [4] was “inactive”.

On to `Cc1ccc(CN[C@@H]2CC3CC([C@H]2C)C3(C)C)s1` (single isomer, unassigned), for which the result in the assay on Influenza A virus [2] and in the assay on Influenza A virus [3] was Active. Also, in the assay on Influenza A virus [4], the inhibition result was “inactive”.

With `C[C@@H]1C2CC(C[C@H]1NCc1sccc1-c1ccsc1)C2(C)C` (single isomer, unassigned), in the assay on Influenza A virus [4], the inhibition entry is “inactive”.

Take `C[C@@H]1C2CC(C[C@H]1NCc1cc(C3CCCCC3)cs1)C2(C)C` (single isomer, unassigned): the inhibition result in the assay with Influenza A virus [4] is “inactive”.

On to `C[C@@H]1C2CC(C[C@H]1NCc1cncnc1)C2(C)C` (single isomer, unassigned), for which the inhibition result in the assay with Influenza A virus [4] was “inactive”.

`C=C(C)c1csc(CN[C@@H]2CC3CC([C@H]2C)C3(C)C)c1` (single isomer, unassigned): the inhibition result in the assay on Influenza A virus [4] was “inactive”.

For the compound `CCOc1ccsc1CN[C@@H]1CC2CC([C@H]1C)C2(C)C` (single isomer, unassigned), the outcome in the assay on Influenza A virus [2] and with Influenza A virus [3] was Active. Further, the inhibition entry in the assay with Influenza A virus [4] was “inactive”.

With `C[C@@H]1C2CC(C[C@H]1NCc1ccoc1)C2(C)C` (single isomer, unassigned), the EC50 in the assay on Influenza A virus [1] was found to be 60500 nM.

In the case of `Cc1csc(CN[C@@H]2CC3CC([C@H]2C)C3(C)C)n1` (single isomer, unassigned), in the assay on Influenza A virus [1], the EC50 worked out at 75000 nM. Also, the outcome in the assay on Influenza A virus [2] and in the assay with Influenza A virus [3] was Active.

Take `C[C@@H]1C2CC(C[C@H]1NCc1sccc1-c1ccccc1)C2(C)C` (single isomer, unassigned): the inhibition result with Influenza A virus [4] was “inactive”.

As for `Cc1n[nH]cc1CN[C@@H]1CC2CC([C@H]1C)C2(C)C` (single isomer, unassigned), the inhibition entry in the assay with Influenza A virus [4] was “inactive”.

With `C[C@@H]1C2CC(C[C@H]1NCc1ccc(Cl)s1)C2(C)C` (single isomer, unassigned), the inhibition result in the assay on Influenza A virus [4] was “inactive”.

In the case of `CCc1ccc(CN[C@@H]2CC3CC([C@H]2C)C3(C)C)s1` (single isomer, unassigned), the inhibition entry in the assay on Influenza A virus [4] was “inactive”.

For `C[C@@H]1C2CC(C[C@H]1NCc1sccc1C1CCCCC1)C2(C)C` (single isomer, unassigned), in the assay on Influenza A virus [4], the inhibition entry was “inactive”.

`C[C@@H]1C2CC(C[C@H]1NCc1ccsc1)C2(C)C` (single isomer, unassigned): the EC50 in the assay on Influenza A virus [1] is 28600 nM. For the same compound, the result with Influenza A virus [2] and in the assay on Influenza A virus [3] was Active.

In the case of `C[C@@H]1C2CC(C[C@H]1NCc1ccco1)C2(C)C` (single isomer, unassigned), the inhibition entry in the assay with Influenza A virus [4] was “inactive”.

In the case of `C=Cc1ccsc1CN[C@@H]1CC2CC([C@H]1C)C2(C)C` (single isomer, unassigned), in the assay with Influenza A virus [1], the EC50 amounted to 1820 nM. In addition, the outcome in the assay with Influenza A virus [2] and with Influenza A virus [3] was Active.

For the compound `C[C@@H]1C2CC(C[C@H]1NCc1ccc(C(C)(C)C)s1)C2(C)C` (single isomer, unassigned), the inhibition entry in the assay on Influenza A virus [4] is “inactive”.

Take `CSc1ccc(CN[C@@H]2CC3CC([C@H]2C)C3(C)C)s1` (single isomer, unassigned): the result with Influenza A virus [2] and in the assay on Influenza A virus [3] was Active. For the same compound, the inhibition entry in the assay with Influenza A virus [4] was “inactive”.

For the compound `C[C@@H]1C2CC(C[C@H]1NCc1cc(-c3ccccc3)cs1)C2(C)C` (single isomer, unassigned), in the assay with Influenza A virus [4], the inhibition entry was “inactive”.

As to `C[C@@H]1C2CC(C[C@H]1NCc1cccs1)C2(C)C` (single isomer, unassigned), the EC50 in the assay on Influenza A virus [1] came out at 6420 nM. In addition, the outcome in the assay with Influenza A virus [2] and in the assay with Influenza A virus [3] was Active.
